Data set [1] concerns the target T1, Histone deacetylase 9 (Homo sapiens, UniProt Q9UKV0). In words: Inhibition of HDAC9 (unknown origin) at 1 uM incubated for 30 mins in presence of BSA and in absence of DTT by fluorescence assay. Put shortly: (§1)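 Purified-HDAC assay, single point: percent inhibition read at 1 μM, the highest concentration tested.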
In data set [2] the target is T2, Histone deacetylase 5 (Homo sapiens, UniProt Q9UQL6). In words: Inhibition of HDAC5 (unknown origin) at 1 uM incubated for 30 mins in presence of BSA and in absence of DTT by fluorescence assay. In short, it runs like this:
as §1

Data set [3] is described as follows: Antiproliferative activity against human HCT116 cells after 48 hrs in absence of DTT by MTT assay. It counts as functional, cell-based. The settings on record: HCT-116, 48 h.
The target in data set [4] is T3, Histone deacetylase 7 (Homo sapiens) (UniProt Q8WUI4).
T3 sequence (whole entry): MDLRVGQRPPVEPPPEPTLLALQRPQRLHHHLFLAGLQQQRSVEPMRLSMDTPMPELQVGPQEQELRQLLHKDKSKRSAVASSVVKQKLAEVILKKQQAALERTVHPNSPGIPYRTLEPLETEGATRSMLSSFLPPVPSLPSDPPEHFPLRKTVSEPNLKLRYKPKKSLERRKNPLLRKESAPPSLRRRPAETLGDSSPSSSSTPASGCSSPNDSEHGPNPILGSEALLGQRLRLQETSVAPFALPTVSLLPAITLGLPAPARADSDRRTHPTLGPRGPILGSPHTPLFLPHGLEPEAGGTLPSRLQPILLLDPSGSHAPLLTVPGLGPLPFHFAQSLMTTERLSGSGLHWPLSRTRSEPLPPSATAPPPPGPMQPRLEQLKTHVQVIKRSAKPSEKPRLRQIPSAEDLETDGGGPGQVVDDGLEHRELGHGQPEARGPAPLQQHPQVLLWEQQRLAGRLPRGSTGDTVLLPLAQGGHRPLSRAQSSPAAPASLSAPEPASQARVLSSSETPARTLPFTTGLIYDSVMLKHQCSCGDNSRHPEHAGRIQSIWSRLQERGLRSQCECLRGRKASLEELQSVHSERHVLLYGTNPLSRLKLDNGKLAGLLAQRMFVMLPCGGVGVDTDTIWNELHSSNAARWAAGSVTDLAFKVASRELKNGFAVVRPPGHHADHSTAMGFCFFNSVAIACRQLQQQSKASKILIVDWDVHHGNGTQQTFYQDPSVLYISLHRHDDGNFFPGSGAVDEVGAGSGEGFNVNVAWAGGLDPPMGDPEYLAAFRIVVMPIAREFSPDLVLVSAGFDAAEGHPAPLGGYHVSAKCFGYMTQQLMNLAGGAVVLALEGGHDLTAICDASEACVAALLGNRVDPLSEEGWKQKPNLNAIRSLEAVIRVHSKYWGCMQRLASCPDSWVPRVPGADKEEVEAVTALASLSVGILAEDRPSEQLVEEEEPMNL
Put plainly: Inhibition of HDAC7 (unknown origin) at 1 uM incubated for 30 mins in presence of BSA and in absence of DTT by fluorescence assay. In short, it runs like this:
as §1

Data set [5] addresses T4, Histone deacetylase 4 (Homo sapiens, UniProt P56524). In words: Inhibition of HDAC4 (unknown origin) at 1 uM incubated for 30 mins in presence of BSA and in absence of DTT by fluorescence assay. In short, it runs like this: as §1
In data set [6] the target is T2, Histone deacetylase 5. In words: Inhibition of HDAC5 (unknown origin) incubated for 30 mins in presence of BSA and in absence of DTT by fluorescence assay.
The target of data set [7] is T1, Histone deacetylase 9. In words: Inhibition of HDAC9 (unknown origin) incubated for 30 mins in presence of BSA and in absence of DTT by fluorescence assay.
The target of another data set is T5, Histone deacetylase 7 (Homo sapiens, UniProt Q8WUI4).
T5 sequence (Q8WUI4 whole entry): T3 sequence (whole entry)
Put plainly: Inhibition of HDAC7 (unknown origin) incubated for 30 mins in presence of BSA and in absence of DTT by fluorescence assay.

Data set [8] concerns the target T4, Histone deacetylase 4. In words: Inhibition of HDAC4 (unknown origin) incubated for 30 mins in presence of BSA and in absence of DTT by fluorescence assay.
Data set [9] is described as follows: Drug metabolism in tumor of human HCT116 cells xenografted nu/nu mouse assessed as time for maximum largazole thiol level at 10 mg/kg, ip by HPLC-MS method. Details: dose 10 mg/kg, route intraperitoneal. It counts as ADME, organism-based, Neoplasm, HCT-116. The settings on record: in vivo.
Data set [10] can be described thus: Drug metabolism in human HCT116 cells protein lysate solution assessed as largazole thiol formation at 25 ug/mL after 30 mins by HPLC-MS method. The settings on record: hct-116, 0.5 h. It counts as ADME, cell-based.
The test system of data set [11] is HCT-116. Put plainly: In vivo inhibition of HDAC in tumor of human HCT116 cells xenografted nu/nu mouse assessed as increase in histone hyperacetylation at 50 mg/kg, ip after 4 hrs by immunoblotting method. It counts as functional, organism-based. The arrangement: dose 50 mg/kg. In short, it runs like this:
(§2)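 HCT116 xenograft mice were dosed intraperitoneally at 10 or 50 mg/kg. Tumors were excised after 4, 12 and 24 h, n = 2. Histone hyperacetylation in tumor tissue was assessed by immunoblotting.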
In general terms: A xenograft is tissue or cells of one species grown in another, often human tumour cells in immunodeficient mice.

Data set [12] can be described thus: Drug metabolism in tumor of human HCT116 cells xenografted nu/nu mouse assessed as time for maximum largazole thiol level at 50 mg/kg, ip by HPLC-MS method. The class given is ADME, organism-based, Neoplasm, HCT-116. Details: dose 50 mg/kg, route intraperitoneal. The settings on record: in vivo.
Data set [13] relates to HCT-116. Put plainly: In vivo inhibition of HDAC in tumor of human HCT116 cells xenografted nu/nu mouse assessed as increase in histone hyperacetylation at 10 mg/kg, ip after 4 to 24 hrs by immunoblotting method. The class given is functional, organism-based. The arrangement: dose 10 mg/kg. In short, it runs like this:
as §2

The target in data set [14] is Histone deacetylase (Homo sapiens) (UniProt Q13547+O15379+Q9UBN7+Q92769+Q9UQL6+Q8WUI4+Q9BY41+Q96DB2+P56524+Q9UKV0+Q969S8). In words: Inhibition of HDAC in human HCT116 cells assessed as increase in histone H3 (Lys9/14) hyperacetylation after 8 to 24 hrs by immunoblotting method. It counts as cell-based. The settings on record: HCT-116. In short, it runs like this: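 HCT116 cells were treated across a dose range. Cellular HDAC inhibition was read as histone H3 (Lys9/14) hyperacetylation by immunoblot at 8 and 24 h post-treatment.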
(In western blotting, separated proteins are transferred to a membrane and probed.)

Data set [15] relates to HCT-116. In words: In vivo inhibition of HDAC in tumor of human HCT116 cells xenografted nu/nu mouse assessed as increase in histone hyperacetylation at 50 mg/kg, po after 4 to 12 hrs by immunoblotting method. The class given is functional, organism-based. The arrangement: dose 50 mg/kg. In short, it runs like this:
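Mice bearing HCT116 xenografts were dosed intraperitoneally at 10 or 50 mg/kg, or orally at 50 mg/kg. Tumors were excised at 4, 12 and 24 h. Histone hyperacetylation in the tumors was assessed by immunoblot, n = 2.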

A short description of data set [16]: Drug metabolism in tumor of human HCT116 cells xenografted nu/nu mouse assessed largazole thiol formation at 50 mg/kg, po by HPLC-MS method. The settings on record: in vivo.
The subject of another data set is Serum. In words: Drug metabolism in mouse serum assessed as largazole thiol formation after 0.25 to 1440 mins by HPLC-MS method. The class given is ADME, cell-free.
The subject of data set [17] is HCT-116. Put plainly: In vivo inhibition of HDAC in tumor of human HCT116 cells xenografted nu/nu mouse assessed as increase in histone hyperacetylation at 50 mg/kg, ip after 4 to 24 hrs by immunoblotting method. The class given is functional, organism-based. The arrangement: dose 50 mg/kg. Put shortly: as §2

Molecules are shown by their SMILES. The source made the active and inactive calls. No cut-off for these calls is given here. Some results are limits rather than exact numbers.

T4 sequence (P56524 whole entry): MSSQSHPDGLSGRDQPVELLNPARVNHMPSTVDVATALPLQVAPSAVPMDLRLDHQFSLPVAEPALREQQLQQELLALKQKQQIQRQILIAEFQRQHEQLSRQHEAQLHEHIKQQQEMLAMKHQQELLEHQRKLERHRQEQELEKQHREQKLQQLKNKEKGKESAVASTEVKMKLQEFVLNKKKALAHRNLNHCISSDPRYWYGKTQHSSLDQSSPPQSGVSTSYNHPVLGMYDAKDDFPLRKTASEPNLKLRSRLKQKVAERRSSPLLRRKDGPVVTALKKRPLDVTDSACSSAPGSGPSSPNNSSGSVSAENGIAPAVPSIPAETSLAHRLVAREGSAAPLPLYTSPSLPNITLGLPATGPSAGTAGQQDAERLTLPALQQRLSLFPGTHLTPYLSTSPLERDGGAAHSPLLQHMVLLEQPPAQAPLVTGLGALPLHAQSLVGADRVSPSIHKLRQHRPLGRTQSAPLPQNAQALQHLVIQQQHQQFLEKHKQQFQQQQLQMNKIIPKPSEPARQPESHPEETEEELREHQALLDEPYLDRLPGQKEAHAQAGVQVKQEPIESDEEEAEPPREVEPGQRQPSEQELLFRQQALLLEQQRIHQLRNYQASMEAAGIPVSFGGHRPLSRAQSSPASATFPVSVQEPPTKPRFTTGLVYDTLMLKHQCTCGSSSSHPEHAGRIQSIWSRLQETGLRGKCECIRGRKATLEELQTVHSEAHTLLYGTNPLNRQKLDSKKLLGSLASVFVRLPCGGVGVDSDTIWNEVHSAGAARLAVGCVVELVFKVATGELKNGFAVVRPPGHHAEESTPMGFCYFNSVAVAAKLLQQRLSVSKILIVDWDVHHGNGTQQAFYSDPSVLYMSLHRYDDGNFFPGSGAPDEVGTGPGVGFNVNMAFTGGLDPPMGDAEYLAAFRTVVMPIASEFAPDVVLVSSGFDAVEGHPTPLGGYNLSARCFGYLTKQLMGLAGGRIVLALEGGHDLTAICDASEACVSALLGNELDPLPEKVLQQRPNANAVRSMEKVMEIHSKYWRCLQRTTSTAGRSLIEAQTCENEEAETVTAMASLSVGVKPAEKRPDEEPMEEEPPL
T1 sequence (Q9UKV0 whole entry): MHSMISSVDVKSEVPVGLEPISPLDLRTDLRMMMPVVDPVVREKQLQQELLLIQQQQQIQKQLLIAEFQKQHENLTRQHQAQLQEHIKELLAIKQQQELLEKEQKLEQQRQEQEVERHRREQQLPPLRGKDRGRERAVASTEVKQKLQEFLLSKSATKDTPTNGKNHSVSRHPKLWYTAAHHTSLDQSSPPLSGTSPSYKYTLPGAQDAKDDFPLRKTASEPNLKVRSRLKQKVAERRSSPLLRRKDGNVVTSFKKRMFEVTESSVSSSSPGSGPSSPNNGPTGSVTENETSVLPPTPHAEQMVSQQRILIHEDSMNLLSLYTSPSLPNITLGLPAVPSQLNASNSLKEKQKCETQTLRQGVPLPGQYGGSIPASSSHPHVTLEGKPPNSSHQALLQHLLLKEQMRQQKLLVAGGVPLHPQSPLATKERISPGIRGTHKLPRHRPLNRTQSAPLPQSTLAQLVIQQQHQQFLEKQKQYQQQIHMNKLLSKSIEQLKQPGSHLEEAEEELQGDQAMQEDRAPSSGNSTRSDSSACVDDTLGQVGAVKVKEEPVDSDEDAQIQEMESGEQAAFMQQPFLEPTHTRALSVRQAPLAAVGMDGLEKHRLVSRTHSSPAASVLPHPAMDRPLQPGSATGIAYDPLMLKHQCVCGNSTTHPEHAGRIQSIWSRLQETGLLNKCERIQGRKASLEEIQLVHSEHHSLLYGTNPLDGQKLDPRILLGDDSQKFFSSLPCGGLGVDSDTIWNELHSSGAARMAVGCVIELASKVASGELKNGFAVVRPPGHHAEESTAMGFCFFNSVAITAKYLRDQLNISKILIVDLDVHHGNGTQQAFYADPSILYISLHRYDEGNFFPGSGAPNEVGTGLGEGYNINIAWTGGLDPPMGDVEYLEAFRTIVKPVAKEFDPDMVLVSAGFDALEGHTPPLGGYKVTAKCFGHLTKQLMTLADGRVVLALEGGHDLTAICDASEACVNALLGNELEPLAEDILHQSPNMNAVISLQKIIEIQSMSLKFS
T2 sequence (Q9UQL6 whole entry): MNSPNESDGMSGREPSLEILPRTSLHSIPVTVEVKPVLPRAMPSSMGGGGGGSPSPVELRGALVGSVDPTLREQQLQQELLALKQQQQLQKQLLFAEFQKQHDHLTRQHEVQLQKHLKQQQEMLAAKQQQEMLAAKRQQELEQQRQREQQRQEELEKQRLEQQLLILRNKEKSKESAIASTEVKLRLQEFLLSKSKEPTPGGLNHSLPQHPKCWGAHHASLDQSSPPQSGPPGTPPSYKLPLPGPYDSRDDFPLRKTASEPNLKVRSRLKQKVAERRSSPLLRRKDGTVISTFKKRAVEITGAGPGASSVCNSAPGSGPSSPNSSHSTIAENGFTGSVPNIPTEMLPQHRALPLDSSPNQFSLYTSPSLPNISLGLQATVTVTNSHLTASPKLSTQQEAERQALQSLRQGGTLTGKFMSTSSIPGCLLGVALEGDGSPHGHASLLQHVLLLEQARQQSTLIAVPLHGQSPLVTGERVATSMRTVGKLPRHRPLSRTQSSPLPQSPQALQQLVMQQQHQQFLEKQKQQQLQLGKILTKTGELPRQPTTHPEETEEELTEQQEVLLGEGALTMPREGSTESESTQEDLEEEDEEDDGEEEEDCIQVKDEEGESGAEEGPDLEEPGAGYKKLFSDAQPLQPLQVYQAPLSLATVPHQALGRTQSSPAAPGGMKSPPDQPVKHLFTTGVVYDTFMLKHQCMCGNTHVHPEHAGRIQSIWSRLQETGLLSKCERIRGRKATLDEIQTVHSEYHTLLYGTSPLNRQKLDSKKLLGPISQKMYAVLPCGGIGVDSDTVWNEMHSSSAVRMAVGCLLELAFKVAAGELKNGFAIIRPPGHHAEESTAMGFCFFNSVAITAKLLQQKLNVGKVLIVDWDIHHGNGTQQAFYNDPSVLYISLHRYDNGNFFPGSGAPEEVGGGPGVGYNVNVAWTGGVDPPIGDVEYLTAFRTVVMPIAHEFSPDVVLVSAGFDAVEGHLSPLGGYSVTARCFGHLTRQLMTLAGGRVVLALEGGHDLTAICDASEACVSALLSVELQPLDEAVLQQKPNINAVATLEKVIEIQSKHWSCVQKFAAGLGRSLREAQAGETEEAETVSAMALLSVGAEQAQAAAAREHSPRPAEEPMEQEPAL

One may read the inhibition as the share of the control response that was lost under treatment. What is called IC50 is the concentration needed to halve the response being measured. As for `CC(C)[C@H]1NC(=O)[C@]2(C)CSC(=N2)c2csc(n2)CNC(=O)C[C@@H](/C=C/CCS)OC1=O` [LARGAZOLE THIOL], the inhibition (at Histone deacetylase 9 [1]; on Histone deacetylase 5 [2]; in [4]; at Histone deacetylase 4 [5]) was < 20% throughout. Further, the IC50 in [3] is 5.9 nM; at Histone deacetylase 5 [6], “Not Active”; at Histone deacetylase 9 [7], “Not Active”; at Histone deacetylase 7, “Not Active”; at Histone deacetylase 4 [8] it was “Not Active”.
Broadly, the Tmax is the time at which the peak concentration occurs. With `CCCCCCCC(=O)SCC/C=C/[C@@H]1CC(=O)NCc2nc(cs2)C2=N[C@@](C)(CS2)C(=O)N[C@@H](C(C)C)C(=O)O1` [LARGAZOLE], the Tmax in [9] and in [12] was 4 h throughout. The Drug metabolism entry (in [10]; in [16]; in the data set with Serum) was “metabolite_detected” in each case. The inhibition entry in the data set with HCT-116 [11], in the data set with HCT-116 [13], with HCT-116 [15] and with HCT-116 [17] was “Active” throughout. In addition, the inhibition result in [14] was “Dose-dependent effect”.

Values taken from ChEMBL document CHEMBL3352121, “Modulation of Activity Profiles for Largazole-Based HDAC Inhibitors through Alteration of Prodrug Properties” (ACS Med Chem Lett, 2014).
